Experimental data from ChEMBL document CHEMBL4138200, “Amino acid and peptide prodrugs of diphenylpropanones positive allosteric modulators of α7 nicotinic receptors with analgesic activity” (Eur J Med Chem, 2018).
Converted amounts (≈) assume the structure as drawn. The source made the active and inactive calls.

Columns and labels:
[1] = Aqueous solubility of the compound in PBS buffer; format: physicochemical
[2] = Permeability across apical to basolateral side in human Caco2 cells; format: ADME, cell-based; details: Caco-2, read-out: permeability
[3] = target: Neuronal acetylcholine receptor subunit alpha-7 (Homo sapiens) (UniProt P36544); assay: Positive allosteric modulation of human alpha7 nAChR expressed in Xenopus laevis oocytes assessed as acetyl choline-evoked currents at 10 uM at -80 mV holding potential prtreated for 2 mins followed by co-treatment with acetyl choline by electrophysiology method relative to acetyl choline; format: cell-based
How it was run: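 Defolliculated Xenopus laevis oocytes were injected with 5 ng α7 cRNA and recorded 2–3 days later at 22°C, -80 mV. Compound (10 μM) was bath-preapplied for 2 min, then co-applied with 200 μM ACh by fast pipette application for 0.6 s. Peak current is expressed relative to the ACh-alone control (100%).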

[4] = test system: Rattus norvegicus; assay: Analgesic activity in CFA-induced paw inflammation Wistar rat model assessed as increase in paw withdrawal latency at 10 mg/kg, iv administered at 24 hrs post CFA injection measured at 30 mins post compound administration; format: functional, organism-based
How it was run: (§1)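 Male Wistar rats (250–300 g). CFA emulsion (1:1 oil/saline, 0.5 mg/ml, 50 μl) was injected intraplantar into the hind paw. 24 h later, compound was dissolved in DMSO, diluted in 0.9% saline (final DMSO 2,5%) and given iv at 10 mg/kg in 0,5 ml. Paw withdrawal latency was measured on a dynamic plantar aesthesiometer (ramp 2.5 g/s, 50 g cutoff), as the mean of three readings per time point, for up to 4 h; n ≥ 6 rats/group, two-way ANOVA with Bonferroni.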

[5] = test system: Rattus norvegicus; assay: Analgesic activity in CFA-induced paw inflammation Wistar rat model assessed as increase in paw withdrawal latency at 10 mg/kg, iv administered at 24 hrs post CFA injection measured at 1 hr post compound administration; format: functional, organism-based; how it was run: as §1

Sequence of Neuronal acetylcholine receptor subunit alpha-7 (Homo sapiens) (P36544 whole entry): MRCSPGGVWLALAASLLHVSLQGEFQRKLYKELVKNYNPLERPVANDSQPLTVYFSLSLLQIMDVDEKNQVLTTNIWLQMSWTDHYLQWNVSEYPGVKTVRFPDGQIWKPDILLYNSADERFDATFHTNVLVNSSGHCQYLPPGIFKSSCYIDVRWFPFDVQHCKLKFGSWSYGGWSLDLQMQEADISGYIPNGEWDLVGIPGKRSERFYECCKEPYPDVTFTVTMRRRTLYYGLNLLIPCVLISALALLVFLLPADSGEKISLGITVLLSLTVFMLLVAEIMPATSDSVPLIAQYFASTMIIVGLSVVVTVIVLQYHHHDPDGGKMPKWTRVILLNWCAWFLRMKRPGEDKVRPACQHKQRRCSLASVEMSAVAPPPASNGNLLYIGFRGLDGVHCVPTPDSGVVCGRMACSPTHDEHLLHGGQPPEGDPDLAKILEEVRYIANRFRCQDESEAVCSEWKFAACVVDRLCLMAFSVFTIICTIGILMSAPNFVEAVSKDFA

| SMILES | Activity [3] [%] | other results |
| --- | --- | --- |
| O=C(CCc1ccc(O)cc1)c1cc(O)ccc1O | 666 | solubility ([1]; PBS buffer, read-out: solubility): 160 µM (≈ 41.3 µg/mL); Papp A→B [2]: 33.5 ×10⁻⁶ cm/s |
| O=C(CCc1ccc(O)cc1O)c1cc(O)ccc1O | 989 |  |
| Br.CC(C)C(N)C(=O)N1CCC[C@H]1C(=O)NC(C(=O)Oc1ccc(CCC(=O)c2cc(O)ccc2O)c(O)c1)C(C)C (stereo in doubt) | 25.3 | solubility ([1]; buffer): Soluble |
| CC(C)C(N)C(=O)N1CCC[C@H]1C(=O)NC(C(=O)Oc1ccc(CCC(=O)c2cc(O)ccc2O)cc1)C(C)C (stereo in doubt) | 24.7 | Activity [5]: Active |
| CC(C)C(N)C(=O)NC(C(=O)Oc1ccc(/C=C/C(=O)c2cc(O)ccc2O)c(O)c1)C(C)C (stereo in doubt) | 24.5 |  |

More lines, main results first:

| Activity [3] [%] | SMILES | other results |
| --- | --- | --- |
| 14.7 | Br.CC(C)C(N)C(=O)NC(C(=O)Oc1ccc(CCC(=O)c2cc(O)ccc2O)cc1)C(C)C (stereo in doubt) | solubility ([1]; buffer): Soluble; Activity [4]: Active; Activity [5]: inactive |
| 26.7 | CC(C)C(N)C(=O)NC(C(=O)Oc1ccc(CCC(=O)c2cc(O)ccc2O)c(O)c1)C(C)C (stereo in doubt) |  |
